Results on 4 compounds are retold here after ChEMBL document CHEMBL1821702, “8,8-Dimethyldihydroberberine with improved bioavailability and oral efficacy on obese and diabetic mouse models” (Bioorg Med Chem, 2010).

Structures are written as SMILES. Activity calls are given as the source filed them. The rule behind the calls is not given here.

The species entered for data set [1] is Rattus norvegicus. Briefly: Induction of AMPK phosphorylation in 2 hrs serum starved rat differentiated L6 myotubes after 1 hr. The procedure, abridged: (§1)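 Fully differentiated L6 myotubes were serum-starved 2 h, then treated 1 h across a dose series. Phospho-AMPK (Thr172) and phospho-ACC (Ser79) were detected by Western blot. Three independent experiments.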

The species named for data set [2] is Rattus norvegicus. Briefly: Induction of AMPK-dependent ACC phosphorylation in 2 hrs serum starved rat differentiated L6 myotubes after 1 hr. The procedure, abridged: as §1
Data set [3] concerns L6. Kind of data set: Cytotoxicity against rat L6 cells upto 10 uM after 24 hrs by MTT assay. In kind it is cell-based. The settings on record: l6, 24 h. The procedure, abridged: (§2)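 Differentiated L6 myoblasts were exposed to a concentration range of compounds for 24 h at 37 °C. MTT (5 mg/mL) was added for 3 h, formazan was dissolved in DMSO, and absorbance was read at 550 nm against 690 nm reference. Mean of three independent experiments ± SE.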

For data set [4], the system named is L6. Briefly: Increase in glucose uptake in rat differentiated L6 myotubes after 1 hr relative to untreated control. In kind it is functional. The essentials: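 Fully differentiated L6 myotubes were serum-starved 2 h, then treated with compound for 15 min to 2 h (dose series at 1 h). Glucose uptake was measured relative to DMSO control. Mean of three independent experiments ± SE.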

In data set [5] the test system is L6. Kind of data set: Cytotoxicity against rat L6 cells upto 40 uM after 24 hrs by MTT assay. The format is cell-based. The following applies: l6, 24 h. The procedure, abridged: as §2
Data set [6] deals with Mus musculus. Kind of data set: Antidiabetic activity in C57BLKS/J-db/db mouse assessed as decrease in area under curve at 50 mg/kg/day, po for 4 weeks by insulin tolerance test. In kind it is functional. The arrangement: scale not given: the % may be the effect or the level left.
The test system of data set [7] is Mus musculus. Kind of data set: Antidiabetic activity in C57BLKS/J-db/db mouse assessed as alleviation of glucose tolerance at 50 mg/kg/day, po for 3 weeks by intraperitoneal glucose tolerance test. In kind it is functional, organism-based. The procedure, abridged: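 Male and female C57BLKS/J-db/db mice, randomized at 6 weeks of age by body weight and fed glucose, were gavaged once daily in vehicle (0.5% microcrystalline cellulose, 1.6% lactose). For ipGTT, D-glucose was given at 2 g/kg ip, and blood glucose was read by glucometer at 0, 15, 30, 60, 90 and 120 min.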

Data set [8] has as its system Mus musculus. Briefly: Toxicity in C57BLKS/J-db/db mouse assessed as increase in subcutaneous fat at 50 mg/kg/day, po for 6 weeks. The format is organism-based. More on the design: route oral. The settings on record: in vivo, 1008 h. The essentials:
(§3)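 db/db mice (half male, half female) were dosed by oral gavage daily for 6 weeks in 0.5% microcrystalline cellulose/1.6% lactose vehicle. Body weight and food intake were recorded daily. Mice were killed after the final dose, and liver and fat depots were weighed and expressed relative to body weight.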

Data set [9] concerns Mus musculus. Kind of data set: Toxicity in C57BLKS/J-db/db mouse assessed as reduction in liver weight at 50 mg/kg/day, po for 6 weeks. The arrangement: route oral; scale not given: the % may be the effect or the level left. The following applies: in vivo, 1008 h. The format is organism-based. The essentials: as §3
The nature of data set [10]: Aqueous solubility of compound in distilled water. In kind it is physicochemical. The procedure, abridged: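 Excess solid was suspended in distilled water and stirred 24 h at 25 ± 0.5 °C. The suspension was filtered, and dissolved concentration was measured by HPLC.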
For data set [11], the system named is Mus musculus. Kind of data set: Antidiabetic activity in C57BLKS/J-db/db mouse assessed as reduction of fasting blood glucose level at 50 mg/kg/day, po for 3 weeks. In kind it is functional. More on the design: scale not given: the % may be the effect or the level left.
Data set [12] can be described thus: Stability in acidic buffer at pH 2 after 6 hrs by HPLC. The format is physicochemical. The following applies: acidic buffer, pH 2. The procedure, abridged:
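A 0.5 mg/mL solution in acetonitrile was adjusted to pH 2 with H3PO4 and analyzed over 6 h by HPLC. Conditions: C18 column at 25 °C, 58% acetonitrile in 0.05 mol/L KH2PO4/0.005 mol/L SDS, 1 mL/min, detection at 320 nm.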

The test system of data set [13] is Mus musculus. Kind of data set: Toxicity in C57BLKS/J-db/db mouse assessed as change in body weight at 50 mg/kg/day, po for 6 weeks. The format is organism-based. The arrangement: route oral. The settings on record: in vivo, 1008 h. The essentials:
as §3

The subject of data set [14] is Mus musculus. Briefly: Antidiabetic activity in C57BLKS/J-db/db mouse assessed as decrease in fed blood glucose level at 50 mg/kg/day, po for 3 weeks. In kind it is functional. The arrangement: scale not given: the % may be the effect or the level left.
Data set [15] in a line: Oral bioavailability in 12 hrs fasting Sprague-Dawley rat at 20 mg/kg. The following applies: in vivo. The format is ADME, organism-based.
Data set [16] relates to Mus musculus. Kind of data set: Toxicity in C57BLKS/J-db/db mouse assessed as change in food intake at 50 mg/kg/day, po for 6 weeks. The settings on record: in vivo, 1008 h. In kind it is organism-based. The arrangement: route oral. The procedure, abridged:
as §3

The test system of data set [17] is Mus musculus. Kind of data set: Antiobese activity in C57BLKS/J-db/db mouse assessed as decrease in plasma triglyceride level at 50 mg/kg/day, po […]. The format is functional. The procedure, abridged:
(§4)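 db/db mice were gavaged once daily in 0.5% microcrystalline cellulose/1.6% lactose vehicle for 6 weeks and killed after the final dose. Plasma triglycerides were measured with a colorimetric triglyceride assay kit.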

The test system of data set [18] is Mus musculus. Kind of data set: Antidiabetic activity in C57BLKS/J-db/db mouse assessed as decrease in fed blood glucose level at 50 mg/kg/day, po for 4 weeks. The format is functional. More on the design: scale not given: the % may be the effect or the level left.
Data set [19] has as its system Mus musculus. Briefly: Antidiabetic activity in high fat diet-fed C57BL/6J mouse assessed as decrease in blood glucose level at 250 mg/kg/day, po for 4 weeks measured after 120 mins by intraperitoneal glucose tolerance test. The format is functional, organism-based. The essentials: (§5)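 High-fat-diet (60 kcal%, 8 weeks) male C57BL/6J mice were randomized by body weight and fed glucose, then dosed orally once daily in cellulose/lactose vehicle. ipGTT was done at 4 weeks: D-glucose 2 g/kg ip, glucometer readings at 0, 15, 30, 60, 90 and 120 min. n = 5–8.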

The subject of data set [20] is Mus musculus. Briefly: Antiobese activity in high fat diet-fed C57BL/6J mouse assessed as decrease in plasma triglyceride level at 250 mg/kg/day, po for 6 weeks. The format is functional. The arrangement: scale not given: the % may be the effect or the level left. The essentials:
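DIO male C57BL/6J mice received daily oral dosing in cellulose/lactose vehicle for 6 weeks and were killed after the final dose. Plasma and liver triglycerides were measured by triglyceride assay kit, and fat depots were weighed.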

Data set [21] concerns Mus musculus. Briefly: Antiobese activity in C57BLKS/J-db/db mouse assessed as decrease in plasma triglyceride level at 250 mg/kg/day, po […]. In kind it is functional. The arrangement: scale not given: the % may be the effect or the level left. The essentials:
as §4

Data set [22] concerns Mus musculus. Kind of data set: Antidiabetic activity in C57BLKS/J-db/db mouse assessed as reduction of fasting blood glucose level at 250 mg/kg/day, po for 5 weeks. The format is functional, organism-based.
Data set [23] concerns Mus musculus. Briefly: Antidiabetic activity in high fat diet-fed C57BL/6J mouse assessed as decrease in blood glucose level at 250 mg/kg/day, po for 4 weeks measured after 60 mins by intraperitoneal glucose tolerance test. In kind it is functional, organism-based. The essentials:
as §5

Data set [24] concerns Mus musculus. Briefly: Antidiabetic activity in high fat diet-fed C57BL/6J mouse assessed as decrease in plasma insulin level at 250 mg/kg/day, po for 4 weeks. More on the design: scale not given: the % may be the effect or the level left. In kind it is functional. The procedure, abridged:
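DIO male C57BL/6J mice (60 kcal% fat diet for 8 weeks) were gavaged daily in 0.5% microcrystalline cellulose/1.6% lactose vehicle. Plasma insulin was determined by ELISA after 4 weeks of treatment. Mean ± SE, n = 5–8.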

In the case of `CCC1(CC)c2c(ccc(OC)c2OC)CC2=[N+]1CCc1cc3c(cc12)OCO3.[Cl-]` [8,8-Diethyldihydroberberine], the Activity entry in the data set filed under Rattus norvegicus [1] is “Dose-dependent effect”; in the data set listed under Rattus norvegicus [2], “Dose-dependent effect”; in the data set on L6 [3], “Toxic”.
Take `CCCC1(CCC)c2c(ccc(OC)c2OC)CC2=[N+]1CCc1cc3c(cc12)OCO3.[Cl-]` [8,8-Dipropyldihydroberberine]: the Activity is 62% in the data set with L6 [4] and “Non-toxic” with L6 [5].
What is called solubility is the dissolved amount per volume that the medium holds. Usually bioavailability stands for the share of a dose that reaches the circulation, judged against a reference dose that is usually intravenous. For `COc1ccc2c(c1OC)CN1CCc3cc4c(cc3C1=C2)OCO4` [DIHYDROBERBERINE], the Activity in the data set on Mus musculus [6] was 12%; in the data set on Mus musculus [8], 14%; in the data set with Mus musculus [9], 11%; in the data set with Mus musculus [11], 17%; in the data set with Mus musculus [13], “Non-toxic”; in the data set on Mus musculus [14], 25%. The Activity entry in the data set on Mus musculus [16] is “Non-toxic”; in the data set with Mus musculus [18], 18%. Moreover, the outcome in the data set with Mus musculus [7] and in the data set with Mus musculus [17] was inactive. Also, the solubility in data set [10] is below 1000 µg/mL. Moreover, the decrease in content after 6 h at 6 h in [12] turned out to be 17%. In [15], the bioavailability stood at 2.65%.
Turning to `CN(C)C(=N)NC(=N)N` [METFORMIN], the result in the data set on Mus musculus [19], with Mus musculus [22] and in the data set with Mus musculus [23] was Active. The Activity turned out to be 33% with Mus musculus [20], 23% in the data set with Mus musculus [21], 14% with Mus musculus [6] and 43% in the data set on Mus musculus [24].
